Measured values published in ChEMBL document CHEMBL1134674, “Acetylcholinesterase inhibitors: SAR and kinetic studies on omega-[N-methyl-N-(3-alkylcarbamoyloxyphenyl)methyl]aminoalkoxyaryl derivatives” (J Med Chem, 2001).

Key:
Acetylcholinesterase = Acetylcholinesterase (Homo sapiens, UniProt P22303); test: In vitro inhibition of human erythrocyte Acetylcholinesterase.
Cholinesterase = Cholinesterase (Homo sapiens, UniProt P06276); test: In vitro inhibition of human serum Butyrylcholinesterase.
[1] = Compound was evaluated for equilibrium constant; format: ADME
Procedure, shortened: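 Stopped-time carbamoylation assay with human erythrocyte AChE and inhibitor at five concentrations in pH 8.0 assay buffer at 37 °C. After a few minutes, residual ATCh hydrolysis was read at 412 nm against a parallel no-inhibitor control. Fit R = R0·exp(−kobs·t) + R∞ gave kobs; KC came from the slope/intercept ratio of double-reciprocal kobs versus [I] plots.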

[2] = Compound was evaluated for rate constant (K3); format: ADME
[3] = Compound was evaluated for rate constant (K5); format: ADME

Sequence of Acetylcholinesterase (P22303 whole entry): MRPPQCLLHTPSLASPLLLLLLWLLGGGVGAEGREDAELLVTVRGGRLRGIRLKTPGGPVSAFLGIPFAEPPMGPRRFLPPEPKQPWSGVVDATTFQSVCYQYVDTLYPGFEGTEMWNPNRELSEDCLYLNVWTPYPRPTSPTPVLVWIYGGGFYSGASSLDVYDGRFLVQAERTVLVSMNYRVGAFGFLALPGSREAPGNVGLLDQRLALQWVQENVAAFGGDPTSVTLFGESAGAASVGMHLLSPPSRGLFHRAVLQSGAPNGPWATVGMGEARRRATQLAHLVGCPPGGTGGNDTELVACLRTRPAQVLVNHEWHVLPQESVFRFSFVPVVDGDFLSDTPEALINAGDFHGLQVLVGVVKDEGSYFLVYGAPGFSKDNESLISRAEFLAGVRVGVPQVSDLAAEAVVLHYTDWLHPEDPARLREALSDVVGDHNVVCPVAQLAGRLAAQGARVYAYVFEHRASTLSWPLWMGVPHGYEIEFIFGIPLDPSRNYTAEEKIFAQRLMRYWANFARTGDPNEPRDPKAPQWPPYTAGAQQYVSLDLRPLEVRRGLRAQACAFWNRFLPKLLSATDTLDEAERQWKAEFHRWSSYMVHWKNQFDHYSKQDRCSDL
Sequence of Cholinesterase (P06276 whole entry): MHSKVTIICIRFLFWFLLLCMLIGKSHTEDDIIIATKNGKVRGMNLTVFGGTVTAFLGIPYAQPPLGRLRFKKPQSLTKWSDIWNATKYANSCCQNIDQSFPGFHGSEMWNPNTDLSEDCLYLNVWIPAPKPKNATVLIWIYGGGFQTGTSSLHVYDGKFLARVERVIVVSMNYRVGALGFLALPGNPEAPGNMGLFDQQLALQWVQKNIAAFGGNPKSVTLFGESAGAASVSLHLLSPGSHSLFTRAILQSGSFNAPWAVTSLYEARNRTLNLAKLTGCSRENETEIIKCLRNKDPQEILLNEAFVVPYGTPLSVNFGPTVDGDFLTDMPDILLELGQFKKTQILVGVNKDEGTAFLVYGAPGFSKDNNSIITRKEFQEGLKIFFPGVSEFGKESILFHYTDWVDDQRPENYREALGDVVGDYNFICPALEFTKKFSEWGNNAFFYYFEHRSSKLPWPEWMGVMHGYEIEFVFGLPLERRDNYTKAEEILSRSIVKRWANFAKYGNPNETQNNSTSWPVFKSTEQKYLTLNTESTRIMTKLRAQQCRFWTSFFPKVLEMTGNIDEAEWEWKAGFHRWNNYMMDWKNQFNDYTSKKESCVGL

SMILES | IC50 (Acetylcholinesterase) [nM] | IC50 (Cholinesterase) [nM] | Kc [1] [nM] | K3 [2] [min⁻¹] | K5 [3] [h⁻¹]
CNC(=O)Oc1cccc(CN(C)CCCOc2ccc(-c3ccccc3)cc2)c1 | 54.6 | 42.6 |  |  | 
CNC(=O)Oc1cccc(CN(C)CCCCCCOc2ccc3c(=O)c4ccccc4oc3c2)c1 | 1.4 | 13.9 | 6.4 | 2.3 | 0.77
CN(CCCOc1ccc2c(=O)c3ccccc3oc2c1)Cc1cccc(OC(=O)NCCCCCCCCN2CCOCC2)c1 | 27.4 | 3.9 |  |  | 
CN(CCCOc1ccc2c(=O)c3ccccc3oc2c1)Cc1cccc(OC(=O)NCCCCCCCCCN2CCOCC2)c1 | 29.3 |  |  |  | 
CN(CCCOc1ccc2c(=O)c3ccccc3oc2c1)Cc1cccc(OC(=O)NCCCCCCCN2CCOCC2)c1 | 26.2 | 4.9 | 27.2 | 0.11 | 
CN(CCCOc1ccc2c(=O)c3ccccc3oc2c1)Cc1cccc(OC(=O)NCCCCCCN2CCOCC2)c1 | 21.1 | 7.5 |  |  | 
CNC(=O)Oc1cccc(CN(C)CCCOc2ccccc2)c1 | 79.6 | 24.8 |  |  | 
CNC(=O)Oc1ccc2c(c1)CN(CCCOc1ccc3c(=O)c4ccccc4oc3c1)CC2 | 12.4 | 34.1 |  |  | 
CNC(=O)Oc1cccc(CN(C)CCCOc2ccc3ccccc3c2)c1 | 82.6 | 205 |  |  | 
CNC(=O)Oc1cccc(CN(C)CCCCCCCCCOc2ccc3c(=O)c4ccccc4oc3c2)c1 | 11.7 | 48.3 |  |  | 
CNC(=O)Oc1cccc(CN(C)CCCCCCCOc2ccc3c(=O)c4ccccc4oc3c2)c1 | 0.32 | 16.5 |  |  | 
CNC(=O)Oc1cccc(CN(C)CCCOc2cccc(Cc3ccccc3)c2)c1 |  | 22.1 |  |  | 
CNC(=O)Oc1cccc(CN(C)CCCOc2ccc(C(=O)c3ccccc3)cc2)c1 | 5.4 | 24.5 |  |  | 
CNC(=O)Oc1cccc(CN(C)CCCCCCCCCCOc2ccc3c(=O)c4ccccc4oc3c2)c1 | 21.8 | 31.6 |  |  | 
CNC(=O)Oc1cccc(CN(C)CC#CCOc2ccc3c(=O)c4ccccc4oc3c2)c1 | 210 | 529 |  |  | 
CNC(=O)Oc1cccc(CN(C)CCCCCCCCOc2ccc3c(=O)c4ccccc4oc3c2)c1 | 6.8 | 25.2 |  |  | 
CNC(=O)Oc1ccc2c(c1)[C@]1(C)CCN(C)[C@@H]1N2C [PHYSOSTIGMINE] |  |  | 33.5 | 0.41 | 0.43
